MIC data for four molecules are collected here from ChEMBL document CHEMBL1250476, “Synthesis and antifungal evaluation of novel triazole derivatives as inhibitors of cytochrome P450 14alpha-demethylase” (2010).

Holding throughout (assay type): functional
Test [1] relates to Candida albicans. Nature of the test: Antifungal activity against Candida albicans SC5314 after 24 hrs by micro-broth dilution method. The conditions noted are these: SC5314, 24 h. The method, boiled down:
(§1)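 Broth microdilution per NCCLS on Candida albicans. Compounds were dissolved in DMSO, serially diluted in growth medium, inoculated and incubated at 35 °C. Growth was read at 24 h, and MIC80 was taken as the first well with about 80% growth reduction relative to the drug-free control. Values are the mean of three replicates.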
(In general: In broth dilution the organism is exposed to a series of concentrations in liquid medium.)

For test [2], the system named is Candida albicans. Briefly: Antifungal activity against Candida albicans Y0109 after 24 hrs by micro-broth dilution method. The conditions noted are these: Y0109, 24 h. The method, boiled down:
as §1

The next test has as its system Cryptococcus neoformans. Nature of the test: Antifungal activity against Cryptococcus neoformans after 72 hrs by micro-broth dilution method. The method, boiled down: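 Cryptococcus neoformans tested by NCCLS micro-broth dilution. Compounds were dissolved in DMSO, serially diluted in medium, inoculated and incubated at 35 °C. MIC80 was read at 72 h as the first well showing approximately 80% growth reduction compared with the drug-free well. Values are the mean of three replicate tests.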

The subject of the next test is Candida parapsilosis. Nature of the test: Antifungal activity against Candida parapsilosis by micro-broth dilution method. The settings on record: Lodderomyces parapsilosis. The gist of the method:
(§2)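 MIC80 by broth microdilution in 96-well format following NCCLS. Compounds were dissolved in DMSO, serially diluted in growth medium, inoculated and incubated at 35 °C. The endpoint was the first well with about 80% growth reduction versus the drug-free well. Values are means of three replicate tests.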

Another test has as its system Candida tropicalis. Briefly: Antifungal activity against Candida tropicalis by micro-broth dilution method. The method, boiled down: as §2
The subject of another test is Trichophyton rubrum. Nature of the test: Antifungal activity against Trichophyton rubrum by micro-broth dilution method. The method, boiled down:
as §2

The next test relates to Kluyveromyces marxianus. Briefly: Antifungal activity against Candida kefyr by micro-broth dilution method. The gist of the method: as §2
In another test the test system is Aspergillus fumigatus. Nature of the test: Antifungal activity against Aspergillus fumigatus by micro-broth dilution method. The gist of the method:
as §2

≈ marks a conversion by molar mass, not a printed value. Some results are limits rather than exact numbers.

By MIC is commonly meant the smallest concentration in the dilution series that meets the test's criterion for growth inhibition. Lower therefore signals greater potency. With `CCCCCn1cc(CN(CC(O)(Cn2cncn2)c2ccc(F)cc2F)C2CC2)nn1` (configuration not stated), the MIC in the test with Candida albicans [1] is less than 0.125 µg/mL; in the test with Candida albicans [2], 0.0625 µg/mL (≈ 0.14 µM); in the test on Cryptococcus neoformans it was 32 µg/mL (≈ 71.8 µM); against Candida parapsilosis it was 0.5 µg/mL (≈ 1.12 µM); in the test on Candida tropicalis, 0.25 µg/mL (≈ 0.561 µM); in the test with Trichophyton rubrum it was less than 0.125 µg/mL. Besides, the values for the MIC against Kluyveromyces marxianus and against Aspergillus fumigatus were 0.25 µg/mL (≈ 0.561 µM) and more than 64 µg/mL, respectively.
`CCC(C)n1ncn(-c2ccc(N3CCN(c4ccc(OCC5COC(Cn6cncn6)(c6ccc(Cl)cc6Cl)O5)cc4)CC3)cc2)c1=O` (configuration not stated) [ITRACONAZOLE]: the MIC in the test with Candida albicans [1] was less than 0.0625 µg/mL; in the test with Candida albicans [2], 0.0625 µg/mL (≈ 0.0886 µM); in the test on Cryptococcus neoformans, 0.125 µg/mL (≈ 0.177 µM); in the test with Candida parapsilosis, 0.0625 µg/mL (≈ 0.0886 µM); with Candida tropicalis, less than 0.0625 µg/mL; against Trichophyton rubrum, 0.0625 µg/mL (≈ 0.0886 µM). Moreover, the MIC with Kluyveromyces marxianus turned out to be 0.0625 µg/mL (≈ 0.0886 µM); in the test on Aspergillus fumigatus, 2 µg/mL (≈ 2.83 µM).
Consider `CC(C)N(Cc1cn(Cc2ccccc2F)nn1)CC(O)(Cn1cncn1)c1ccc(F)cc1F` (configuration not stated), for which the MIC against Candida albicans [1] is less than 0.125 µg/mL; with Candida albicans [2], 0.0156 µg/mL (≈ 0.0321 µM); against Cryptococcus neoformans it was 2 µg/mL (≈ 4.12 µM); against Candida parapsilosis, 0.25 µg/mL (≈ 0.515 µM); against Candida tropicalis, less than 0.125 µg/mL; against Trichophyton rubrum, less than 0.125 µg/mL. For the same molecule, the values for the MIC against Kluyveromyces marxianus and with Aspergillus fumigatus were 0.0625 µg/mL (≈ 0.129 µM) and more than 64 µg/mL, respectively.
As to `CC(C)N(Cc1cn(Cc2ccccc2[N+](=O)[O-])nn1)CC(O)(Cn1cncn1)c1ccc(F)cc1F` (configuration not stated), the MIC against Candida albicans [1] was less than 0.125 µg/mL; with Candida albicans [2], 0.0625 µg/mL (≈ 0.122 µM); with Cryptococcus neoformans, 32 µg/mL (≈ 62.4 µM); in the test with Candida parapsilosis it was 8 µg/mL (≈ 15.6 µM); against Candida tropicalis, 2 µg/mL (≈ 3.9 µM); in the test on Trichophyton rubrum, 1 µg/mL (≈ 1.95 µM). Besides, the figures for the MIC against Kluyveromyces marxianus and with Aspergillus fumigatus were 0.0625 µg/mL (≈ 0.122 µM) and more than 64 µg/mL, respectively.
